Results published in publication PMC3306454 (ACS Chemical Biology, 2012).
Where “and” joins values, the source holds several entries; their conditions need not be identical. Equal values may be shown once. Entries after “also recorded” stand apart in the source; their conditions may differ.

Tests used:
[1] = system: RNA 1×1 nucleotide internal loops and fully paired RNA; assay: Competition dialysis, binding selectivity; conditions: 1 µM ligand, 1.6 µM RNA, 24 h
Summary of the method: (§1)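 RNAs were run-off transcribed, carried internal loops in a GNRA-hairpin cassette with a fully paired control, and were PAGE-purified. They were folded by heating at 60 °C for 5 min, then slow cooling. Dialysis units with 1.6 μM RNA stood against 1 μM ligand in buffer (8 mM NaH2PO4, 185 mM NaCl, 1 mM EDTA, pH 7.2), stirred 200 rpm, 24 h, 20–22 °C. SDS was added (1% final); Ct was measured spectrophotometrically; Cb = Ct − Cf.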

[2] = system: nuclear r(CAG)exp foci in HD-derived fibroblasts; assay: FISH of nuclear r; assay type: cell-based, Human
Summary of the method: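 Fibroblasts (HD line GM04281: r(CAG)17 and r(CAG)69 HTT alleles) at ~60% confluence were given test compound at 50−300 μM final, or water, for 48 h. Cells were fixed in 4% PFA/PBS at 4 °C, prehybridized (30% formamide, 2X SSC, 10 min), and hybridized with a 5′-Cy3, LNA-modified (CTG)6-CA probe. Washes were at 45 °C then 37 °C, and foci were imaged by fluorescence microscopy.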

[3] = system: RNA displaying 5’CAG/3’GAC motif; assay: Optical melting experiments; assay type: binding; conditions: for ΔTm (1 equiv.): one equivalent of ligand; for ΔTm (2 equiv.): two equivalents of ligand
Summary of the method: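 RNA in Affinity Buffer was denatured at 90 °C and cooled to 15 °C, with ligand at 1 or 2 equivalents. Absorbance at 260 nm was recorded against temperature at 1 °C/min. Tm was calculated as ΔH°×1000/ΔS° − 273.15.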

[4] = system: HD fibroblasts and neuroblastoma cellular models; assay: Cell morphology; assay type: cell-based, Human; conditions: for Toxicity as assessed by cell morphology: initial screen, 100 µM, both cellular models
Summary of the method: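 HD patient fibroblasts (r(CAG)69) and SK-N-MC neuroblastoma cells stably expressing r(CAG)74 were grown to ~60% confluence. Fresh medium with test compound was added: 100 μM for the screen, 50–300 μM for the dose series, water for untreated. Cells were kept 48 h, and microscopic images of cell morphology served as the toxicity estimate.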

[5] = system: SK-N-MC neuroblastoma cells stably expressing r(CAG)74; assay: RT-PCR splicing assay in neuroblastoma; assay type: cell-based, Human
Summary of the method: (§2)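 Fibroblasts were grown in MEM with 10% FBS and nonessential amino acids. SK-N-MC cells, with or without stable r(CAG)74, were grown in DMEM with 10% FBS. At ~60% confluence they received test compound at 50–300 μM final (water for untreated) for 48 h. ~1 μg total RNA was reverse transcribed with random primers, followed by RT-PCR, 2% agarose and ethidium staining. Normal isoform fraction was the normal band over total; ≥6 experiments, two-tailed t test versus untreated.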

[6] = system: HD patient-derived fibroblasts expressing r(CAG)69; assay: RT-PCR splicing assay in HD fibroblasts; assay type: cell-based, Human; conditions: for Effect on ATP2A1 splicing: initial screen, 100 µM, both cellular models
Summary of the method: as §2

[7] = system: normal neuroblastoma cell line / control cell lines that do not express r(CAG)exp; assay: RT-PCR splicing assay in control cell lines; assay type: cell-based, Human
Summary of the method: as §2

r(CAG)12-MBNL1 complex = assay: TR-FRET assay, disruption of the r; assay type: biochemical
RNA 5’CCG/3’GCG = assay: Fluorescence anisotropy direct binding assay
Summary of the method: (§3)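 RNA was titrated into 50 nM fluorescent test compound in Affinity Buffer (20 mM HEPES pH 7.5, 5 mM KCl, 150 mM NaCl, 1 mM MgCl2), equilibrating 5 min between additions. Anisotropy was read at ex 368 / em 500 nm and plotted against RNA concentration. Kd came from a quadratic binding equation fit.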

RNA 5’CAG/3’GAC = assay: Competition dialysis; assay type: binding; conditions: bound ligand relative to amount of RNA target
Summary of the method: as §1

[8] = biological target: RNA 5’CAG/3’GUC (fully paired RNA); assay: Fluorescence anisotropy direct binding assay; conditions: read-out: Dissociation constant, 5’CAG/3’GUC
Summary of the method: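 The RNA was made by run-off transcription and PAGE-purified, then folded by heating at 60 °C. Anisotropy was read at ex 368 nm and em 500 nm. Kd came from a quadratic binding fit of anisotropy versus RNA concentration.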

[9] = system: RNA containing 5’CGG/3’GGC; assay: Fluorescence anisotropy direct binding assay
Summary of the method: as §3

[10] = system: RNA containing 5’CUG/3’GUC; assay: Fluorescence anisotropy direct binding assay
Summary of the method: as §3

[11] = biological target: RNA containing the 5’CAG/3’GAC motif; assay: Fluorescence anisotropy direct binding assay; conditions: read-out: Dissociation constant, 5’CAG/3’GAC
Summary of the method: as §3

RNA 5’CAG/3’GCC = assay: Competition dialysis; assay type: binding; conditions: bound ligand relative to amount of RNA target
Summary of the method: as §1

[12] = neuroblastoma cells expressing r(CAG)74, 48 h

SMILES: COc1ccc2nc3cc(Cl)ccc3c(N)c2c1 [ACMA, 9-amino-6-chloro-2-methoxy acridine]
- Binding preference among RNAs [1]: binds preferentially to the fully paired RNA and the RNA displaying 5’CCG/3’GCC

SMILES: CN(C)c1ccc2cc3ccc(N(C)C)cc3nc2c1 [AO, Acridine Orange]
- Binding preference among RNAs [1]: little preference for binding to a fully paired RNA or any of the RNAs with 1×1 nucleotide internal loops

SMILES: N=C(N)Nc1ccc(OC(=O)c2ccc(NC(=N)N)cc2)cc1 [Compound D6, 4-guanidinophenyl 4-guanidinobenzoate]
- Effect on nuclear r(CAG)exp foci [2]: does not disrupt the formation of nuclear r(CAG)^exp foci; also recorded: does not significantly affect the number or the intensity of nuclear r(CAG)^exp foci
- ΔTm (1 equiv.) [3]: 3 °C
- ΔTm (2 equiv.) [3]: 9 °C
- Effect on cell morphology ([4]; increasing concentration of D6): cell morphology is not affected
- Toxicity as assessed by cell morphology [4]: least amount of toxicity
- Effect on MAPT pre-mRNA splicing ([5]; neuroblastoma cell line expressing 74 r(CAG) repeats): slightly worsens the splicing of the MAPT pre-mRNA toward the DM-like phenotype
- Concentration giving statistically significant improvement of ATP2A1 splicing [5, 12]: 100 to 300 µM
- Concentration giving statistically significant improvement of NCOR2 splicing [5, 12]: 100 to 300 µM
- Concentration giving statistically significant improvement of NCOR2 mis-splicing ([6]; HD fibroblasts, 48 h): 100 to 300 µM and 50 to 300 µM
- Effect on ATP2A1 splicing [6]: most significantly improved ATP2A1 mis-splicing
- Effect on splicing of other tested transcripts ([7]; control cell lines that do not express toxic r(CAG)exp): does not affect the splicing
- Effect on MAPT pre-mRNA splicing ([7]; normal neuroblastoma cell line): more pronounced effect
- Fold more potent than the other compounds studied (r(CAG)12-MBNL1 complex; TR-FRET IC50): at least 20 fold
- IC50 (r(CAG)12-MBNL1 complex; pre-formed r(CAG)12-MBNL1 complex, TR-FRET): 3000 nM

SMILES: N=C(N)c1ccc(-c2cc3ccc(C(=N)N)cc3[nH]2)cc1 [DAPI, 4',6-diamidino-2-phenylindole]
- Fold weaker binding to 5’CCG/3’GCC than to 5’CAG/3’GAC (RNA 5’CCG/3’GCG; fluorescence anisotropy): ~ 5 fold
- Kd (RNA 5’CCG/3’GCG; read-out: Dissociation constant, 5’CCG/3’GCG, direct binding assay): 990 ± 200 nM
- Binding stoichiometry to 5’CAG/3’GAC (RNA 5’CAG/3’GAC): stoichiometric amounts
- ΔTm (1 equiv.) [3]: 6 °C
- ΔTm (2 equiv.) [3]: 10 °C
- Kd [8]: > 3000 nM
- Fold weaker binding to 5’CGG/3’GGC than to 5’CAG/3’GAC ([9]; fluorescence anisotropy): approximately 2.5 fold
- Kd ([9]; read-out: Dissociation constant, 5’CGG/3’GGC, direct binding assay): 500 ± 100 nM
- Binding preference among RNAs [1]: preferentially binds to 5’CAG/3’GAC and 5’CAG/3’GCC
- Fold weaker binding to 5’CUG/3’GUC than to 5’CAG/3’GAC ([10]; fluorescence anisotropy): approximately 2.5 fold
- Kd ([10]; read-out: Dissociation constant, 5’CUG/3’GUC, direct binding assay): 550 ± 200 nM
- Toxicity as assessed by cell morphology [4]: strongest morphological changes
- Kd [11]: 220 ± 60 nM
- Effect on ATP2A1 splicing [6]: exacerbated splicing abnormalities of ATP2A1
- Binding stoichiometry to 5’CAG/3’GCC (RNA 5’CAG/3’GCC): stoichiometric amounts

SMILES: COc1cccc2c1C(=O)c1c(O)c3c(c(O)c1C2=O)C[C@@](O)(C(C)=O)C[C@@H]3O[C@H]1C[C@H](N)[C@H](O)[C@H](C)O1 [DNM, Daunomycin]
- Binding preference among RNAs [1]: prefers to bind 5’CCG/3’GAC

SMILES: O=C1c2c(O)ccc(O)c2C(=O)c2c(NCCNCCO)ccc(NCCNCCO)c21 [MTX, Mitoxantrone]
- Binding preference among RNAs [1]: slight preference for 5’CCG/3’GAC while it discriminates against 5’CUG/3’GCC

SMILES: Cn1cc(NC(=O)c2cc(NC(=O)CN=C(N)N)cn2C)cc1C(=O)NCCC(=N)N [NTSP, netropsin]
- Binding preference among RNAs [1]: slight preference for 5’CCG/3’GUC

SMILES: CCN(CC)CCCC(C)Nc1c2ccc(Cl)cc2nc2ccc(OC)cc12 (stereo not drawn) [QNC, Quinacrine]
- Binding preference among RNAs [1]: prefers to bind 5’CAG/3’GCC

SMILES: Nc1ccc2cc3ccc(N)cc3nc2c1 [proflavin, Proflavin]
- Binding preference among RNAs [1]: little preference for binding to a fully paired RNA or any of the RNAs with 1×1 nucleotide internal loops
